Screening data as filed in PubChem.
DNMT1 block: human DNMT1 methyltransferase inhibitors, primary screen, biochemical, molecular beacon, fluorescence, HinP1I cleavage, uHTS; AID 588458, 2011; 360,000 compounds, 0.83% hits; inhibition (reported as % activation of signal), % at 10 µM; in the data active = inhibition above about 50%
LMPTP block: LMPTP phosphatase inhibitors, primary screen, biochemical, fluorescence intensity, uHTS | AID 651560, 2012 | recombinant LMPTP-A, OMFP fluorogenic substrate | inhibition, % at 20 µM | 360,000 compounds, 0.22% hits;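 active = compounds that cut the enzyme signal by at least half of the control window in the single-dose screen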;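 note: plate controls were DMSO wells with enzyme plus substrate for no effect and substrate without enzyme for full effect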
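test system = LMPTP-A | amount = 0.625 nM LMPTP-A final | reagent = fluorogenic phosphatase substrate OMFP at 400 µM final | incubation = 50 min at room temperature | benchmarks = no-enzyme low control, uninhibited high control | medium = Bis-Tris pH 6.0, DTT, detergent | signal = fluorescence intensity of OMFP turnover product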
SUMO1-SIM PPI: modulators of SUMO1 protein-protein interactions, primary screen, biochemical, uHTS. AID 602429, 2012. Small ubiquitin-related modifier 1 (Homo sapiens), P63165. 360,000 compounds, 0.33% hits. SUMO1 binding to a labelled peptide, TR-FRET, 1 h. inhibition, % at 20 µM; in the data active = inhibition above about 37%
STEP inh: STEP phosphatase inhibitors, primary screen, biochemical, fluorescence intensity, uHTS; Tyrosine-protein phosphatase non-receptor type 5 (Homo sapiens), P54829; recombinant STEP, OMFP fluorogenic substrate; inhibition, % at 20 µM; 360,000 compounds, 0.25% hits; AID 588621, 2011;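 active = inhibition at 20 µM, scaled per plate between control wells, above about 37%, limit read from the data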;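 note: 0% = DMSO with enzyme and substrate and 100% = substrate only without enzyme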
Target sequence (P54829 whole entry, looked up): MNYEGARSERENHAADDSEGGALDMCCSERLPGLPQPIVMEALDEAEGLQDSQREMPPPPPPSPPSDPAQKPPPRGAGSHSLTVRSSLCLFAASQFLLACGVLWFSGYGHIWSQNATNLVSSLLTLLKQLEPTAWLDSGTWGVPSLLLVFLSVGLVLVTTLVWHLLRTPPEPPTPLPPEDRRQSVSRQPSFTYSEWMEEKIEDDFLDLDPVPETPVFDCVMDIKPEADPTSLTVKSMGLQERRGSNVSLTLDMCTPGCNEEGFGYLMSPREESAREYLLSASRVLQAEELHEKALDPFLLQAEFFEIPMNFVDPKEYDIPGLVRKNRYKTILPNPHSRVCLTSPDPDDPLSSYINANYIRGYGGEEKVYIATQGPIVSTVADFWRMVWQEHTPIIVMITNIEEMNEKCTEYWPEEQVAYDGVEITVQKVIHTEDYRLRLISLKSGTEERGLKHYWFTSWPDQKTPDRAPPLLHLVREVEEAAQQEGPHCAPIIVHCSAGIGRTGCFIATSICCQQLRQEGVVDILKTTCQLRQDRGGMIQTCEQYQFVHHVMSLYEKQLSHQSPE
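Measure: Control-normalized % inhibition with plate pattern correction | Test system: STEP phosphatase, cell-free reaction | Medium: pH 6.0 Bis-Tris with DTT and Tween 20 | Technique: Fluorescence, 480/540 nm | Times: Reaction 20 min, ambient temperature | Doses: Single compound dose of 20 µM, 1% DMSO final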
Scp-1 inhibitor: Scp-1 phosphatase inhibitors, primary screen, biochemical, colorimetric, uHTS | Carboxy-terminal domain RNA polymerase II polypeptide A small phosphatase 1 (Homo … | Recombinant Scp1, phosphopeptide, malachite green phosphate absorbance | inhibition, % at 20 µM | 340,000 compounds, 0.88% hits | AID 493091, 2011;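 active = inhibition above about 50% at 20 µM, limit read from the data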;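 note: plate controls were DMSO wells with enzyme for no effect and wells lacking enzyme for full effect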
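Assay system: SCP-1 catalytic fragment, aa 76-261 | Buffer or medium: Tris acetate buffer pH 5.5 with MgCl2 and Tween-20 | Compound: One concentration, 20 µM, with 1.0% DMSO | Also added: Phospho 17-mer peptide substrate | Signal: Absorbance at 630 nm | Incubation: 45 min enzyme reaction at room temperature | Measure: % inhibition of SCP-1 phosphate liberation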
GRK2 inh: compounds blocking aptamer binding on GRK2 – biochemical, human GRK2, bead flow cytometry, HTS, primary screen; inhibition of aptamer binding, % at 10 µM; Beta-adrenergic receptor kinase 1 (Homo sapiens), P25098; FAM-aptamer displacement from GRK2; AID 488847, 2010; 330,000 compounds, 0.59% hits;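 active = inhibition of aptamer binding above 40%, roughly 3 SD of noise, on plates passing a quality check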;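 note: median bead fluorescence of bound FAM aptamer so fluorescent compounds give negative values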
Active calls of the source: *; nt = not tested or not shown. An excerpt weighted towards active compounds, which were near 2.1% of everything screened.

SMILES	DNMT1 block	LMPTP block	SUMO1-SIM PPI	STEP inh	Scp-1 inhibitor	GRK2 inh
Cc1cccc(NC(=O)CCc2nc3sc4c(c3c(=O)[nH]2)CCCC4)c1	4	0	0	-2	4	0
Fc1ccc(-[n+]2nc(Nc3ccccc3)sc2-c2c3ccccc3cc3ccccc23)cc1	-2	67*	-9	6	14	8
Cc1cccc(N2CC(C(=O)Nc3ccc(S(=O)(=O)N4CCOCC4)cc3)CC2=O)c1C (centres undefined)	-3	0	4	1	-2	2
CS(=O)(=O)N(CC(=O)Nc1ccccc1-c1ccccc1)c1ccccc1	-5	1	-1	2	-1	1
COc1cccc(S(=O)(=O)N(C)C[C@H]2OCc3cnnn3CCCC(=O)N([C@H](C)CO)C[C@@H]2C)c1	-1	-1	0	0	nt	nt
O=C(Nc1ccccc1-c1nc2ccccc2[nH]1)c1ccc(S(=O)(=O)N2CCCCC2)cc1	-2	0	10	47*	-2	nt
O=C(Nc1ccc2ccccc2c1)OC1CCS(=O)(=O)C1 (centres undefined)	nt	1	-2	nt	nt	nt
C[C@@H]1CN([C@@H](C)CO)C(=O)CCCn2nncc2CO[C@@H]1CN(C)C(=O)Nc1ccc2c(c1)OCO2	1	-4	4	-2	nt	nt
C=CCN(CC=C)Cc1cc(=O)oc2ccccc12	-3	0	0	0	nt	nt
CCOC(=O)c1c(NC(=O)C2CCCCC2C(=O)O)sc2c1CCCCC2 (centres undefined)	-2	0	4	2	-8	0
Cc1ccccc1P(=O)(c1ccccc1)c1ccccc1C	-1	-2	44*	-3	nt	nt
O=C(O)CC(C(=O)O)N1C(=O)/C(=C/C=C/c2ccco2)SC1=S (centres undefined)	79*	66*	112*	89*	88*	100*
C=CCOC(=O)c1[nH]c2c(c1C)C(=O)CC(c1ccco1)C2 (centres undefined)	nt	nt	nt	nt	60*	7
O=C(NCCc1c[nH]c2ccccc12)c1ccc([N+](=O)[O-])o1	-23	-1	-31	-2	nt	nt
N=C1/C(=C/c2ccc(-c3cccc(C(=O)O)c3)o2)C(=O)N=C2SC=C(c3ccccc3)N12	100*	89*	46*	64*	68*	3
Cc1ccc(C(=O)NN2C(=O)C3C(C2=O)C2C=CC3C23CC3)cc1 (centres undefined)	0	-1	60*	0	1	4
O=C(NCc1cccnc1)c1cc(C2CCCCN2S(=O)(=O)c2cccs2)on1 (centres undefined)	0	-2	-2	-1	nt	nt
O=C(Nc1ccc(N2CCCC2)cc1)c1cc(Cl)ccc1Cl	53*	35	90*	1	-4	0
NS(=O)(=O)c1ccc(-c2ccc(/C=C3\C(=O)Nc4cc(Cl)ccc43)o2)cc1	-14	22	48*	0	-11	nt
O=C(Nc1cccc(NC(=O)c2ccco2)c1)c1cccc(Br)c1	-4	2	-3	2	-5	3
O=C1NC[C@H](CCCCN2C[C@H](Cc3ccccc3)N(CCc3ccc(O)cc3)C(=O)C2=O)N(CC2CCCCC2)C1=O	nt	0	-2	nt	nt	nt
O=c1cc(CN2CCCCCCC2)c2ccccc2o1	22	53*	-20	5	nt	nt
O=C(NCCc1ccccc1)c1ccc2nc(-c3ccco3)c(-c3ccco3)nc2c1	105*	59*	27	6	77*	1
O=C1NC[C@H](CCCCN2C[C@H](Cc3ccccc3)N(CCC3CCCCC3)C(=O)C2=O)N(Cc2ccccc2)C1=O	nt	1	1	nt	nt	nt
CC(C)c1ccc(S(=O)(=O)/N=C2/C=C(Sc3ncn[nH]3)C(=O)c3ccccc32)cc1	32	9	92*	15	2	0
SMILES	DNMT1 block	LMPTP block	SUMO1-SIM PPI	STEP inh	Scp-1 inhibitor	GRK2 inh
COc1cc2oc3ccccc3c(=O)c2cc1OC	0	2	-5	0	-7	86*
O=C1CSCc2nc3ccccc3n21	4	1	0	0	2	nt
COc1ccc(-n2nc3c(N4CCC(C(=O)NCc5ccco5)CC4)nnc(C)c3c2C)cc1	2	53*	15	1	5	0
CC(C)CCCCCCCCCCCCC(=O)NCC(=O)NC1C(C)OC(Nc2ncnc3nc[nH]c23)C(O)C1O (centres undefined)	94*	-1	12	1	-8	nt
Cc1c(C(=O)OCC2CCCO2)[nH]c2c1C(=O)CC(c1ccco1)C2 (centres undefined)	98*	53*	19	3	84*	17
O=C(O)CN1CCN(Cc2ccc(F)cc2Cl)C1=O	2	-1	1	21	-4	1
O=C(/C=C/Nc1ccc([N+](=O)[O-])cc1)c1ccc(Br)cc1	11	1	2	0	-8	46*
Nc1ccc(Cc2ccc(N)c(O)c2)cc1O	-27	50*	-5	0	-9	nt
Cc1ccc(S(=O)(=O)/N=C2/C=C(Sc3ncn[nH]3)C(=O)c3ccccc32)cc1	77*	8	93*	2	25	0
COc1cccc(CNC(=O)c2ccc(S(=O)(=O)N3CCCCC3)cc2)c1	0	0	5	2	nt	nt
O=C1/C(=C\c2ccco2)CCC/C1=C\c1ccco1	73*	3	-4	-14	-27	5
Cc1ccc(S(=O)(=O)N2C[C@H]3C(=O)C[C@@H](c4ccccc4)N(S(C)(=O)=O)[C@H]3C[C@H]2c2ccccc2)cc1	-10	2	0	1	nt	nt
COC(=O)c1ccc(CNC(=O)c2ccc(S(=O)(=O)N3CCCC(C)C3)cc2)cc1 (centres undefined)	50*	0	0	3	-8	0
N#C/C(=C(/O)c1ccc(-c2cccc([N+](=O)[O-])c2)o1)c1nc2ccccc2s1	-27	52*	16	12	89*	nt
Cc1ccc(Nc2cc(C)c3c(O)cccc3n2)cc1C	-16	67*	9	5	2	0
C/C(=N\NC(=O)c1cc2ccccc2cc1O)c1cc2ccccc2o1	-15	9	2	11	90*	1
O=c1c2c([nH]c3ccc(Br)cc13)CCCC2	4	0	4	-2	6	0
Cc1ccc(NC(=O)COC(=O)Cn2cnc3ccccc32)c(C)c1	0	-1	-4	1	-4	0
